Data: PMC9728588 (Chemical Science, 2022)
Ends that are not written are not given here.

Tests used:
CD47 = CD47 (Homo sapiens, UniProt Q08722); experiment: SPRi analysis of the binding between RT and CD47
red blood cells = experiment: Hemolysis assay; type: cell-based, mouse; details: 2% (v/v) RBC in PBS, 37 °C, 1 h; absorbance 540 nm; water / PBS controls
Outline: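 Red cells were exposed to the test peptide across a concentration range, and separately to peptide–quantum dot co-assemblies (peptide fixed at 1 mg mL−1, QD level varied). Supernatants were scanned by UV-vis spectroscopy to derive hemolysis rates. Means ± s.d., n = 3; one-way ANOVA with Tukey post hoc test.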

CD47, sequence (Q08722 19-323, species assumed): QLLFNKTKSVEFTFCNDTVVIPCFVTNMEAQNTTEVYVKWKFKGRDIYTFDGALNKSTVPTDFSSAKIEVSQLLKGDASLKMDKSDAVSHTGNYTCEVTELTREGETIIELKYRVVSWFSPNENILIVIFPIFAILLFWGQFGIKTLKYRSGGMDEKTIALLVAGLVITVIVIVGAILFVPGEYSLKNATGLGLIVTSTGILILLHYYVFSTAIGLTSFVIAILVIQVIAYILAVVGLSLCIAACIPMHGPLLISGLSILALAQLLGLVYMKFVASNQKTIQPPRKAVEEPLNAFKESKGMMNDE

Q: Which Kd (CD47) does the source give for HFEYWEERHKKLVFF [RT] here?
A: 0.318 µM

Q: And the hemolytic effect (red blood cells)?
A: almost no hemolytic effect
